The values that follow come from publication PMC5916823 (Molecular cell, 2018).

The conditions of series [1]: ref Kotschy et al., 2016; cited from earlier work.
A further series concerns surface groove of MCL-1. Conditions: ref Kotschy et al., 2016; cited from earlier work.
A further series has as its system MCAD. It is filed as binding, mouse. Conditions: Mcl-1-deleted murine livers reconstituted by scAAV; MS in duplicate. The method in brief:
(§1)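 Mcl-1 floxed mice (6–8 weeks, mixed sex) received tail-vein scAAV-LP1-Cre (2×10^11 genome copies) plus GFP control or FLAG-MCL-1 (wild-type, OMM-only or Matrix-only isoform) vectors (5×10^10 copies). Two weeks later, liver mitochondria were isolated by differential centrifugation and a 70%/30% Percoll gradient. Anti-FLAG M2 IP was run in 0.5% NP40/Tris pH 7.5 for 90 min, with FLAG-peptide elution. Three livers were pooled per IP; MS was run in duplicate, Sequest, ~1% FDR.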

The next series relates to SCAD. The class given is binding, mouse. The conditions noted are these: Mcl-1-deleted murine livers reconstituted by scAAV; MS in duplicate. Summed up: as §1
A further series deals with BIM. The class given is binding, mouse. The conditions noted are these: Mcl-1-deleted murine livers reconstituted by scAAV; MS in duplicate. The method in brief: as §1
A further series has as its system PUMA. The class given is binding, mouse. The conditions noted are these: Mcl-1-deleted murine livers reconstituted by scAAV; MS in duplicate. The method in brief: as §1
The series “SEC” deals with the molecule itself. Briefly: SEC.

In general, stoichiometry N refers to a count of units in the complex or per binding partner.

With `Cc1c(-c2c(-c3ccc(F)o3)sc3ncnc(O[C@H](Cc4ccccc4OCc4ccnn4CC(F)(F)F)C(=O)O)c23)ccc(OCCN2CCN(C)CC2)c1Cl` [S63845], the “Toxicity in treated mice” value in series [1] is “lack of overt toxicity, including cardiotoxicity”. Besides, the “Selectivity for MCL-1” value in the series with surface groove of MCL-1 is on record as “selectively targets the surface groove of MCL-1”.

B1: FLAG-MCL-1: full-length protein, reconstituted into Mcl-1−/− murine livers (protein, UniProt P97287 1-331, looked up)
chain: MFGLRRNAVIGLNLYCGGASLGAGGGSPAGARLVAEEAKARREGGGEAALLPGARVVARPPPVGAEDPDVTASAERRLHKSPGLLAVPPEEMAASAAAAIVSPEEELDGCEPEAIGKRPAVLPLLERVSEAAKSSGADGSLPSTPPPPEEEEDDLYRQSLEIISRYLREQATGSKDSKPLGEAGAAGRRALETLRRVGDGVQRNHETAFQGMLRKLDIKNEGDVKSFSRVMVHVFKDGVTNWGRIVTLISFGAFVAKHLKSVNQESFIEPLAETITDVLVRTKRDWLVKQRGWDGFVEFFHVQDLEGGIRNVLLAFAGVAGVGAGLAYLIR
modifications: full-length FLAG tag
Take B1: the “Interaction with MCAD (FLAG pull-down)” value in the series with MCAD is “not MCAD or SCAD”. Further, the “Interaction with SCAD (FLAG pull-down)” value with SCAD is “not MCAD or SCAD”. Further, the “Interaction with BIM (FLAG pull-down)” value with BIM was “pulled down native VLCAD and established physiologic interactors of MCL-1, such as BIM and PUMA”. In the series with PUMA, the “Interaction with PUMA (FLAG pull-down)” value was “pulled down native VLCAD and established physiologic interactors of MCL-1, such as BIM and PUMA”.

B2: FLAG-MCL-1^OMM: mutant MCL-1 construct with an internal FLAG tag that only generates the OMM isoform (protein)
chain: MFGLAANAVIGLNLYCGGASLGAGGGSPAGARLVAEEAKARREGGGEAALLPGARVVARPPPVGAEDPDVTASAERRLHKSPGLLAVPPEEMAASAAAAIVSPEEELDGCEPEAIGKRPAVLPLLERVSEAAKSSGADGSLPSTPPPPEEEEDDLYRQSLEIISRYLREQATGSKDSKPLGEAGAAGRRALETLRRVGDGVQRNHETAFQGMLRKLDIKNEGDVKSFSRVMVHVFKDGVTNWGRIVTLISFGAFVAKHLKSVNQESFIEPLAETITDVLVRTKRDWLVKQRGWDGFVEFFHVQDLEGGIRNVLLAFAGVAGVGAGLAYLIR
modifications: left off: FLAG, internal (at residue 134), kept
On to B2, for which, in the series with BIM, the “Interaction with BIM (FLAG pull-down)” value was “BIM and PUMA were enriched”. For the same molecule, the “Interaction with PUMA (FLAG pull-down)” value in the series on PUMA is “BIM and PUMA were enriched”.

B3: recombinant human VLCAD (aa 40-655), His-tagged (enzyme, UniProt P49748-1 40-655, looked up)
chain: YAGGAAQLALDKSDSHPSDALTRKKPAKAESKSFAVGMFKGQLTTDQVFPYPSVLNEEQTQFLKELVEPVSRFFEEVNDPAKNDALEMVEETTWQGLKELGAFGLQVPSELGGVGLCNTQYARLVEIVGMHDLGVGITLGAHQSIGFKGILLFGTKAQKEKYLPKLASGETVAAFCLTEPSSGSDAASIRTSAVPSPCGKYYTLNGSKLWISNGGLADIFTVFAKTPVTDPATGAVKEKITAFVVERGFGGITHGPPEKKMGIKASNTAEVFFDGVRVPSENVLGEVGSGFKVAMHILNNGRFGMAAALAGTMRGIIAKAVDHATNRTQFGEKIHNFGLIQEKLARMVMLQYVTESMAYMVSANMDQGATDFQIEAAISKIFGSEAAWKVTDECIQIMGGMGFMKEPGVERVLRDLRIFRIFEGTNDILRLFVALQGCMDKGKELSGLGSALKNPFGNAGLLLGEAGKQLRRRAGLGSGLSLSGLVHPELSRSGELAVRALEQFATVVEAKLIKHKKGIVNEQFLLQRLADGAIDLYAMVVVLSRASRSLSEGHPTAQHEKMLCDTWCIEAAARIREGMAALQSDPWQQELYRNFKSISKALVERGGVVTSNPLGF
In the case of B3, in the series “SEC”, the “stoichiometry N” value is 2.
